# Sampled rows, rich in hits. Any-hit rate of the full collection: about 4.1%.
# hERG rescue – shields human hERG channel from block by proarrhythmic agents; Q12809; CHO-hERG, FluxOR thallium flux, dofetilide IC70 present; activation (rescue from dofetilide block), less the hit threshold, % at 10 µM; 0.51% of 310,000 active; AID 1511;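 active means activation above the mean of controls blocked by dofetilide plus 5 SD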;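 further: thallium influx through hERG after potassium depolarization seen as dye fluorescence rise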
# KCNK9 inh – blocks the human KCNK9 two-pore domain potassium channel | HEK293 KCNK9, FluxOR thallium flux fluorescence; active compounds read low | 1.2% of 310,000 active | Q9NPC2 | B-score at 10 µM;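 active means ratio B-score over 3 SD below the library mean, with starting fluorescence within 5 SD of its mean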;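 further: negative B-score means less thallium flux so channel inhibition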
# KCNQ1 block – human KCNQ1 channel inhibition; P51787; CHO-K1 KCNQ1, FluxOR thallium flux fluorescence; active compounds read high; B-score at 10 µM; 1.3% of 310,000 active; AID 2642;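 active means compounds whose thallium flux B-score, printed positive for inhibition, exceeds three library SD while starting fluorescence stays within three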;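 further: channel opened by potassium depolarization with thallium stimulus after 20 min compound exposure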
# KCNK3 inh – human KCNK3 channel inhibition, primary screen; CHO-KCNK3 thallium flux, FluxOR fluorescence; active compounds read low; B-score at 10 µM; 0.84% of 340,000 active; AID 602410;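 active means B-score under library mean minus 4 SD, starting fluorescence ratio at most library mean plus 5 SD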;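 further: more negative B-score means stronger inhibition of thallium flux through KCNK3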
# KCNQ1 act – potentiates or activates the human KCNQ1 potassium channel | P51787 | AID 2648 | CHO-K1 KCNQ1, thallium flux FluxOR fluorescence; active compounds read high | 0.35% of 310,000 active | B-score at 10 µM;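 active means fluorescence ratio B-score, a plate-corrected score, at least three library SD, with initial intensity B-score within 5 SD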
#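 assay system = CHO-K1 cells stably expressing KCNQ1 | medium = assay buffer, equal DMSO in all wells | timing = 37 °C overnight plating, 90-min dark dye load, 20-min compound pretreatment | measured by = kinetic FluxOR thallium fluorescence, 10-s 1-Hz baseline, 110-s post-stimulus read | measure = fluorescence change relative to baseline, converted to B score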
# Cl transport mod – KCC2 (human) Cl- transport modulation | Q9H2X9 | KCC2 cells, thallium flux FluoZin-2 fluorescence | B-score of Tl+ flux slope (higher = more flux/activation; lower = inhibition) at 10 µM | 2.2% of 190,000 active | AID 1456;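 active means thallium flux slope and its plate-corrected score both differing from the plate sample mean at a set confidence after two filtering rounds, in either direction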;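 further: slope of fluorescence scaled to starting intensity during 10 to 20 s after thallium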
# KCNK9 block conf – human KCNK9 inhibitor confirmation; inhibition, % at 10 µM; AID 492992; HEK293 KCNK9 cells, FluxOR thallium flux fluorescence; shares compounds with KCNK9 inh; 43% of 4,900 active;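 active means thallium signal inhibited by more than 5 SD of the compound-free buffer control wells, on both duplicate plates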
# Kir21 sel – tests whether KCNK9 modulators also affect mouse Kir2.1; shares compounds with KCNK9 inh; Kir2.1 cells, FluxOR thallium flux fluorescence; inhibition, % at 10 µM; 4% of 4,900 active;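 active means thallium signal drop more than 5 SD beyond the mean of the no-compound control wells, seen in both duplicate plates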;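 further: signal is fluorescence rise after thallium addition divided by baseline fluorescence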
# Target sequence (P35561 whole entry, looked up): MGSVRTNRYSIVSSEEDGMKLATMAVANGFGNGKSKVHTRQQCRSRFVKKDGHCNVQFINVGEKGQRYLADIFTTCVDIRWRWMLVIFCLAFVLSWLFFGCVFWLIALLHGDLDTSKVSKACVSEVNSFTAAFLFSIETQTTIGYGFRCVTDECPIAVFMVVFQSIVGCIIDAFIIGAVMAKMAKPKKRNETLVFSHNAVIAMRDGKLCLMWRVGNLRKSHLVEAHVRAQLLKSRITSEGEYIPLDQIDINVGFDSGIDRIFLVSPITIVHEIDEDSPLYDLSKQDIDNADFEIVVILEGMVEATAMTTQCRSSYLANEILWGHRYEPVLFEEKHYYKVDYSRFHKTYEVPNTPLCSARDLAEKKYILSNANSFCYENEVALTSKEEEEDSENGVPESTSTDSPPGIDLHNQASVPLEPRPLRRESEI
# KCNK9 uninduced – second counter-screen for KCNK9 modulators: effect in non-induced cells; shares compounds with KCNK9 inh; inhibition, % at 10 µM; 40% of 4,900 active; non-induced KCNK9-HEK293, FluxOR thallium flux;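 active means thallium signal drop beyond 5 SD of the untreated control mean, on both duplicate plates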
# A number is an active result; - = inactive; . = not tested or not shown.
SMILES,hERG rescue,KCNK9 inh,KCNQ1 block,KCNK3 inh,KCNQ1 act,Cl transport mod,KCNK9 block conf,Kir21 sel,KCNK9 uninduced
COc1cc(C(=O)NC(=S)N(CCC#N)Cc2cccnc2)cc(OC)c1OC,.,.,.,-,.,.,.,.,.
COCCNC(=S)N(CCc1c(C)[nH]c2ccccc12)Cc1ccco1,-,-,-,-,-,-,-,-,-
O=C(NCCCN1CCCC1=O)c1cc(S(=O)(=O)N2CCOCC2)ccc1Cl,-,-,-,-,-,.,.,.,.
N/C(=N\OC(=O)Cc1ccc(-c2ccccc2)cc1)c1ccncc1,-,-,-,-,-,-,30.0%,-,-
CCOC(=O)c1c(-c2cccc([N+](=O)[O-])c2)csc1NC(=O)C1CC1,-,-8.32,-,-,-,.,23.5%,-,24.5%
CCOC(=O)N1CCN(C(=S)NC(=O)c2ccnn2C)CC1,-,-,-,-,-,-,.,.,.
CCOC(=O)Cc1csc(NC(=O)Nc2ccc(F)cc2)n1,-,-,-,-,-,-,.,.,.
CCOC(=O)c1c(C)[nH]c(C(=O)N/N=C\c2ccccc2O)c1C,-,-,-,-,-,-,.,.,.
CCOC(=O)CSc1nc2c(sc(=S)n2-c2ccccc2OC)c(=O)n1-c1ccccc1OC,-,-10,-,-,-,.,-,-,31%
Oc1ccc(-c2n[nH]c(=S)n2Cc2ccccc2)cc1,-,-,-,-,-,-,.,.,.
Cc1cccc(NS(=O)(=O)c2cc(C(=O)N3CCc4ccccc4C3)ccc2Cl)c1C,-,-15,-,-,-,-,68%,-,-
O=C(Cc1ccccc1)N/N=C/c1cc(Br)cc(Br)c1O,-,-,-,-,-,.,.,.,.
CCCNCc1cc(Br)ccc1OCC(=O)NCCc1ccccc1,-,-,-,-,-,-,.,.,.
Cc1ccc(OCCOC(=O)C2CCN(S(=O)(=O)c3ccc(C)c(C)c3)CC2)cc1,-,-,-,-,-,.,-,-,-
O=C(CSc1ccc(Br)c2cccc(Cl)c12)Nc1ccc(S(=O)(=O)Nc2nccs2)cc1,-,-,-,-,-,-,-,-,-
CCC(=O)c1ccc(N2CCN(C(=O)Cc3ccccc3)CC2)c(F)c1,-,-,-,-,-,-,.,.,.
O=C(CSc1nc2nc(-c3cccs3)cc(C(F)(F)F)c2c(=O)[nH]1)Nc1c(F)c(F)c(F)c(F)c1F,-,-,10,-,-,-,-,-,-
FC(F)(F)c1ccc(-c2nc(=S)[nH][nH]2)cc1,-,-,-,-,-,-,-,-,-
Cc1cccc(C)c1NC(=O)CN1C(=O)NC(C)(C2CC2)C1=O (stereo not drawn),.,.,.,-,.,.,.,.,.
COC(=O)c1sccc1NC(=S)N1C(C)CCCC1C (stereo not drawn),-,-,-,-,-,-,.,.,.
Cc1ccc(S(=O)(=O)NC(=O)Nc2cc(C)no2)cc1,-,-,-,-,-,.,.,.,.
Cc1cccc(NC(=O)CCSc2nnc(Cc3ccccc3)o2)c1,-,-,-,-,-,-,-,-,-
Cc1cccc(/C=C/C(=O)c2cc(Br)ccc(=O)c2O)c1,-,-,-,-,25,11,-,-,-
COc1ccc(S(=O)(=O)Nc2ccc3c(c2)C(=O)N([C@H](C)CO)C[C@H](C)[C@@H](CN(C)C(=O)Nc2ccc(C(F)(F)F)cc2)O3)cc1,.,.,.,-,.,.,.,.,.
CC1Nc2ncnc(N3CCc4ccccc4C3)c2N(Cc2ccc(Br)cc2)C1=O (stereo not drawn),-,-11,-,-,-,.,31%,-,30%
SMILES,hERG rescue,KCNK9 inh,KCNQ1 block,KCNK3 inh,KCNQ1 act,Cl transport mod,KCNK9 block conf,Kir21 sel,KCNK9 uninduced
Cc1ccc(S(=O)(=O)c2cccc(S(=O)(=O)N3CCCC3)c2)cc1S(=O)(=O)N1CCCC1,-,-15.8,-,-,-,-,31.5%,-,26.0%
COc1ccc(Cc2nc3ccc(C(=O)N(C)CCn4ccnc4)cc3o2)cc1OC,-,-,-,-,-,.,.,.,.
CCN(CC)C(=O)[C@H]1C[C@H](CC(=O)NCCCOC)C(=O)N2CCc3c([nH]c4cc(CCC(=O)N(C)C)ccc34)[C@]12C,.,.,.,-,.,.,.,.,.
COc1ccc(CCCc2nnc(SCC(=O)N/N=C\c3ccc(O)c(OC)c3)o2)cc1C,-,-,-,-,-,-,.,.,.
CSc1ccc(C(=O)C2CCCN(C(=O)c3cc4cc(F)ccc4[nH]3)C2)cc1 (stereo not drawn),-,-,-,-,-,-,-,-,-
Cc1c(CCC(=O)O)c(=O)oc2cc3oc4c(c3cc12)CCCC4,-,-,-,-,-,-,-,-,-
CN(C)c1oc(/C=C/c2cccs2)nc1S(=O)(=O)c1ccccc1,-,-8.11,-,-,-,.,42.0%,-,-
COc1cc(/C=C/C(=O)OCC(=O)N2CCC(C)CC2)ccc1O,-,-,-,-,-,.,.,.,.
CCOC(=O)c1cc(C#N)c(SC(C)C(=O)NC2CCCCC2)nc1C (stereo not drawn),.,.,.,-,.,.,.,.,.
O=C(CCc1ccccc1)C(=O)N1CCCC(C(=O)c2cccc(Cl)c2)C1 (stereo not drawn),-,-,-,-,-,-,-,31.5%,37.0%
COc1ccc(-n2nc3c(c2NC(=O)CCCl)CSC3)cc1,-,-,-,-,-,.,.,.,.
Cc1ccc(C)c(S(=O)(=O)NCC(c2ccco2)N2CCc3ccccc3C2)c1 (stereo not drawn),-,-10.7,-,-,-,.,48.0%,-,41.0%
COc1ccc(C2CC(c3ccccc3)=NN2C(=O)COC(=O)C2(C)CC2(Cl)Cl)cc1 (stereo not drawn),-,-,-,-,-,-,-,-,-
CC(C)N1C(=O)C(Cc2nc3ccccc3c(=O)n2-c2ccccc2)c2ccccc21 (stereo not drawn),-,-,-,-,-,.,-,-,-
O=C(NCc1ccccc1)c1ccc(C(=O)N(C2CCCCC2)C2CCCCC2)cc1,-,-8.9,-,-,-,-,-,-,32%
C=CCSc1nc2c(c(=N)n1CC=C)C1CCCC1S2 (stereo not drawn),-,-17.8,-,-,-,-,-,-,36.0%
COc1ccc(C(=O)OC2CCN(c3ncc(C(F)(F)F)cc3Cl)CC2)cc1,-,-,-,-,-,-,-,-,-
CCN(CC)C(=O)CSc1nc(-c2cccs2)cc(-c2cccs2)c1C#N,-,-9.8,-,-,-,-,62%,-,68%
Cc1ccc(-c2csc(=Nc3cccnc3)n2CCCN2CCCC2=O)cc1C,-,-,-,-,-,-,.,.,.

# Screens (PubChem)
